Insulin prom inh: TRM-6 insulin promoter activity inhibition; AID 1273; 130,000 tested, 0.9% active; inhibition, % at 2 µM; TRM-6 cells (human fetal islet line), insulin promoter-eGFP reporter, imaging; reporter expression induced with tamoxifen;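 active means inhibition above the mean plus 3 SD, with well images judged a real hit on visual review, cut at about 60% in these data, passing the limit was not always enough; inconclusive means inhibition over the cutoff but images rejected on review; inactive means inhibition not above the cutoff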
Insulin prom up: MIN6 insulin promoter up-regulation; z-score at 5 µM; 190,000 tested, 0.3% active; MIN6 insulin promoter-GFP reporter, high-content imaging; stronger effect = higher value;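 active means z-score above 3 at 5 µM with at least 500 cells counted in the well; inconclusive means wells under 500 cells, flagged as cytotoxic or low count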
Dynein cargo inh: blocks dynein driven cargo transport along microtubules; 3617.4 mouse cells, GR-EGFP nuclear translocation imaging; test concentration mostly 20 µM; stimulated with dexamethasone, 1 µM; stronger effect = lower value; z-score, hits read low; 220,000 tested, 0.47% active;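 active means plate z-score of nuclear minus cytoplasmic receptor signal below a set negative limit, without overly bright fluorescence or cell loss, cut at about -3.5 in these data, passing the limit was not always enough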;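 further: z-score of nuclear minus cytoplasmic ring GR-EGFP intensity difference per well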
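Buffer or medium: tet-free medium with charcoal-stripped serum / Also added: dexamethasone agonist, 1.0 µM final, for 30 min / Timing: induction 48 h, compound 1 h, agonist 30 min / Measured by: high-content fluorescence imaging after fixation / Read-out: nuclear-to-cytoplasmic GR-EGFP distribution per well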
HSV augment: HSV replication enhancement | HSV replication augmentation in cells, fold increase | maximum fold increase | 220,000 tested, 0.005% active; in the data active means maximum fold increase above about 1.5; inconclusive means no clear call, values can overlap the other calls; tested in PC3 cells
Autophagy HCS: modulators of autophagy | MEF GFP-LC3 puncta imaging; test concentration mostly 10 µM | calls only at 10 µM (by protocol) | 190,000 tested, 0.98% active;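 active means percentage of spot-positive cells more than 3 SD above its plate mean, without a fluorescence outlier flag or 80% toxicity; inconclusive means no clear call, values can overlap the other calls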;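 further: spot-positive cell cutoff set from DMSO-treated cells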
Furin inhibitor: blocks human furin protease activity; P09958; purified furin, fluorogenic substrate cleavage; 220,000 tested, 0.061% active; inhibition, % at 20 µM or 30 µM; in the data active means inhibition above about 25%
Target sequence (P09958 108-714 limits assumed): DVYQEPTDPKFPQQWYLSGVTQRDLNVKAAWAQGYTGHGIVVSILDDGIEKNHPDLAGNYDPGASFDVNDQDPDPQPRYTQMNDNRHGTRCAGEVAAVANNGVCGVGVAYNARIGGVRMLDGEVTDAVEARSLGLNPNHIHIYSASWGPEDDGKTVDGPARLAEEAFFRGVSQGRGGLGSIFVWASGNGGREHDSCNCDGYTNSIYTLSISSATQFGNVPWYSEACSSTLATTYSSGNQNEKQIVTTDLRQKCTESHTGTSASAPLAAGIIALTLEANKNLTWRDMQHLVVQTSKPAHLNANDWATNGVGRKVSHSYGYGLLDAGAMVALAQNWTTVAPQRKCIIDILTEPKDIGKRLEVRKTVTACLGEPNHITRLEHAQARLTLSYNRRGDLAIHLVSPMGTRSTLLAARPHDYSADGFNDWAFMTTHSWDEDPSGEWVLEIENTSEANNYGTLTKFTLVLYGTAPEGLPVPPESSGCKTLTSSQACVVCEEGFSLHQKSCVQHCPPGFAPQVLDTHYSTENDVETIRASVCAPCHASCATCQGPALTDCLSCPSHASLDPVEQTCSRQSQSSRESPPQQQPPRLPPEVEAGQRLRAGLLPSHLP
An asterisk follows results filed as active; i = inactive; ? = inconclusive; · = not tested or not shown; + = active, no number. Rows were chosen to be rich in hits. Some 2% of all compounds tested hit in one or more screens of this group.

SMILES | Insulin prom inh | Insulin prom up | Dynein cargo inh | HSV augment | Autophagy HCS | Furin inhibitor
NC(=O)c1ccccc1N1CCCCC1 | · | 0.4 | -0.739 | i | · | -5.3
CCCCCCN(C(=O)CCCCCN1C(=O)NC(c2ccc(-c3ccccc3)cc2)C(C(=O)OCc2ccccc2)=C1C)C(C)C(=O)NCCCC (stereo not given) | 0.0 | -0.33 | 0.501 | · | + | -10.6
O=C(O)c1cc([N+](=O)[O-])cc2c1nnn2O | 60.0 | -1.29 | 0.0887 | i | i | -26.6
COC(=O)/C(=C/c1cn(C(C)=O)c2ccccc12)[N+](=O)[O-] | · | -0.28 | -0.486 | i | · | -18.5
Cc1ccc2nc(NCCO)nc(-c3ccccc3)c2c1 | -43.8 | -1.24 | 2.85 | · | i | -6.1
CCc1ccc(-c2cn3c(n2)SCC3)cc1 | 83.3* | -0.42 | 0.601 | i | i | -9.7
Cc1cnc(NC(=O)C(C)N2CCN(C)CC2)s1 (stereo not given) | · | -0.32 | -0.271 | i | i | -18.8
CCN1CCN(CCCOc2ccccc2-c2ccccc2)CC1 | · | -0.32 | 0.786 | i | i | -4.0
CC1(C)Cc2c(sc3nc[nH]c(=O)c23)CO1 | 100.0* | -0.06 | 0.334 | i | i | -13.4
CC(C)(C)OC(=O)N1CCC[C@H]1c1nnc(SCC(=O)Nc2ccc(Br)cc2)o1 | · | -0.13 | 0.834 | i | · | -7.8
Fc1ccc(-c2nc3ccccc3[nH]2)cc1 | · | -0.46 | -0.0861 | i | i | -8.9
CSc1nc2sc3c(c2c2nnnn12)CC(C)(C)OC3 | -346.7 | · | 0.264 | · | i | -26.2
N#C/C(=C\c1c(N2CCCCC2)nc2ccccn2c1=O)S(=O)(=O)c1ccccc1 | · | -0.07 | -0.0947 | i | · | -4.2
Cc1ccc(NC(=O)CSc2nnc(Cc3ccccc3)o2)c(C)c1 | -6.7 | 0.84 | 1.88 | i | i | -12.3
NC(=O)c1cccc(S(=O)(=O)N2CCCCC2)c1 | -25.0 | -0.47 | -0.349 | i | i | -24.6
COc1cc(NC(=O)c2cc(Cl)ccc2Cl)ccc1-c1cc2ccccc2oc1=O | -106.5 | -0.24 | -0.74 | i | + | -21.2
CCCC(=O)Nc1cccc(Oc2nc(C)cc(C)c2C#N)c1 | 48.7 | -1.15 | 1.39 | i | i | 37.3*
Cc1ccccc1NC(=S)NCCO | · | 1.01 | 0.741 | i | + | -6.9
O=C1CC(N2CCC(c3nc4ccccc4o3)CC2)C(=O)N1Cc1cccs1 (stereo not given) | 10.8 | 0.37 | 1.41 | i | i | 26.6*
CC(/C=N/NC(=O)c1cc(-c2cccn2C)n[nH]1)=C\c1ccccc1 | · | -0.02 | 1.61 | i | · | -7.3
Clc1cccc(/C=N/Nc2ncnc3ccccc23)c1 | · | -0.46 | -0.213 | i | i | -6.2
FC(F)(F)c1ccccc1NC(=S)NC1CCN(Cc2ccccc2)CC1 | · | 1.15 | 0.0298 | i | + | -12.0
CCOC(=O)CNC(=O)c1cn(C)c(=O)c2cc(OC)c(OC)cc12 | · | 3.18* | -0.268 | i | i | -10.1
COCC(=O)Nc1nc(-c2ccc([N+](=O)[O-])cc2)cs1 | 15.8 | -0.18 | -0.632 | i | i | -16.8
COc1ccc(CCC(=O)Nc2ccc(-c3noc(-c4ccc(OC)c(OC)c4)n3)cc2)cc1 | -25.7 | -0.46 | -0.322 | i | + | -17.1
SMILES | Insulin prom inh | Insulin prom up | Dynein cargo inh | HSV augment | Autophagy HCS | Furin inhibitor
Cc1cc(C)nc(SCc2ccc(F)cc2)n1 | -28.6 | 0.26 | -0.0568 | i | i | -28.8
COc1ccc(C(=O)N(CN2CCCC2=O)c2ccc(C)cc2)cc1 | · | 3.42* | -0.503 | i | i | -20.4
CCC(=O)Nc1nonc1-c1nc2ccccc2n1Cc1cccc2ccccc12 | -92.3 | · | -0.365 | i | + | -19.4
CCOc1ccccc1NC(=O)N1C2CCCC1CC(NC(=O)C1CC1)C2 (stereo not given) | 55.3 | 0.05 | 0.457 | i | + | 2.6
Cc1cc(NS(=O)(=O)c2ccc(NC(=O)CCSc3ccc(F)cc3)cc2)nc(C)n1 | · | 0.03 | -0.236 | i | · | -8.8
N#CCSc1ccc(-c2nc3ccccc3[nH]2)cn1 | 89.7* | · | 1.05 | i | i | -13.5
OC1(c2ccccc2)CN(c2ccccc2)C2=[N+]1CCS2 (stereo not given) | · | -0.15 | 0.0967 | i | i | -17.7
CC1(C)CC(=O)C2=C(C1)OC(N)=C(C#N)C2c1cn(-c2ccccc2)nc1-c1ccc(F)cc1 (stereo not given) | · | -0.4 | -0.757 | i | + | -15.1
CCOc1ccc2nc(-c3ccccc3)[nH]c2c1 | 85.7* | 0 | -0.392 | i | i | -103.3
Cc1ccc(C(=O)NNC2CC(=O)N(c3ccc4c(c3)OCCO4)C2=O)cc1 (stereo not given) | 85.0* | · | 0.319 | i | i | -13.4
COc1cccc(OCc2nc3ncc(Br)cc3[nH]2)c1 | · | -2.09 | 0.0774 | i | i | -28.9
CC1=Nc2ccccc2N=C(NC(=O)c2ccccc2)C1c1ccccc1 (stereo not given) | · | 0.18 | -0.374 | i | i | -22.3
O=C(Nc1ccc(Cl)c(C(F)(F)F)c1)NC1CC2CCCC(C1)N2C1CC1 (stereo not given) | 30.0 | · | 0.759 | i | + | -3.4
Cc1sc2ncnc(N=Nc3c(O)[nH]c4ccccc34)c2c1C | · | 0.2 | 0.0333 | ? | i | -10.2
O=C(Cn1ncc2c(=O)oc3ccccc3c21)Nc1nc2ccccc2s1 | -244.0 | 1.05 | -0.18 | i | i | 25.4*
CN(C)C(=O)C(CCN1CCC(O)(c2ccc(Cl)cc2)CC1)(c1ccccc1)c1ccccc1 | -18.2 | · | -0.191 | i | + | -14.8
CN1C(=CC=C2C=C(I)C(=O)C(I)=C2)C(C)(C)c2ccccc21 | · | -0.24 | -0.367 | · | · | -19.4
CCCCCCCCNc1nc(Cl)nc(NCCN2CCOCC2)n1 | · | -0.43 | 0.0632 | i | + | -18.0
CC(C)c1ccc(/C=N/NC(=O)c2nnn(-c3nonc3N)c2CSC2=NCCS2)cc1 | 25.9 | -0.18 | -0.855 | i | i | -27.4
O=C1/C(=C\c2ccco2)SC(=S)N1Cc1ccccc1 | -150.0 | 0 | 0.171 | i | i | -29.2
O=C(Nc1nc2ccccc2s1)C1CC(=O)N(c2ccccc2)C1 (stereo not given) | 0.0 | 0.88 | -0.851 | i | i | -16.2
COc1ccc2ccccc2c1/C=N/NC(=S)NCCN1CCOCC1 | · | 0 | 1.04 | i | i | -4.3
Cc1c(Cl)sn(-c2ccc(Cl)cc2)c1=O | · | -1.9 | -4.56* | i | i | -13.9
Cn1cc(Br)c(C(=O)Nc2ncc(Br)s2)n1 | 29.4 | 0.33 | -0.791 | i | + | -6.9
Cc1coc(NC(=O)CSc2nc(-c3ccc(Cl)cc3)cc(C(F)(F)F)c2C#N)n1 | 32.1 | 0.72 | 1.07 | i | i | -15.0
CCOC(=O)C1=C(C)NC2=C(C(=O)CC(C)(C)C2)C1c1coc2ccccc2c1=O (stereo not given) | -447.1 | 0.01 | -0.806 | i | i | -28.7
O=C1CCC(=O)N1CC(=O)N(c1ccccc1)c1ccccc1 | -42.9 | -1.18 | 0.523 | i | i | 4.4
Cc1ccc(C2=NC3(CCCCC3)NC2=S)cc1 | 62.5* | -0.3 | -0.318 | i | i | -15.6
COc1ccc(NC(=O)c2ccccc2NC(=O)CSc2ccc(Cl)cc2)cc1 | 23.3 | 0.84 | -0.559 | i | + | -15.2

Bioassay records from PubChem BioAssay.
